A word on the Ki: it is the equilibrium dissociation constant of an inhibitor or competing ligand from its target. One may read the pKa as the negative logarithm of the acid dissociation constant. The term inhibition in vivo denotes the relative decrease from the control value, in per cent. As a reminder, the ED50 is the dose that gives a 50% effect, or the effect in half of the subjects. A lower ED50 goes with an effect at a small dose. As a reminder, the inhibition is the share of the control response that was lost under treatment. Read a low inhibition as a response near the control. The IC50 is the concentration that gives 50% inhibition. A word on the solubility: it is how much of the substance goes into solution per volume. A word on the bioavailability: it is the share of a dose that reaches the circulation, judged against a reference dose that is usually intravenous.

For series [1], the species on record is Homo sapiens. Nature of the series: Selectivity for human vasopressin V1a receptor over human oxytocin receptor.
For series [2], the target named is T1, Oxytocin receptor (Homo sapiens, UniProt P30559).
T1 sequence (P30559 whole entry): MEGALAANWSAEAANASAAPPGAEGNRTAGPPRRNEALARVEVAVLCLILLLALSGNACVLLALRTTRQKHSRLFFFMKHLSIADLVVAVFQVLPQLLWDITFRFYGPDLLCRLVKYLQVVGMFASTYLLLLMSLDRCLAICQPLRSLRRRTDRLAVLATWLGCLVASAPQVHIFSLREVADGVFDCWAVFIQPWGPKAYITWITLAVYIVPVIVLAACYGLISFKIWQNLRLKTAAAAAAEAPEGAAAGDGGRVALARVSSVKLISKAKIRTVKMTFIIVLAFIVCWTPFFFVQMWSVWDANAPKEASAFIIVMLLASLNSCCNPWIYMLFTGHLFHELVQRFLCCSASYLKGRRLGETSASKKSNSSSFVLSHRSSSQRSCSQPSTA
Nature of the series: biochemical. It is filed as cell-based, HEK293-EBNA.

Series [3] concerns the target Vasopressin V1a receptor (Homo sapiens, UniProt P37288). Nature of the series: Displacement of [125I]LVA antagonist from human vasopressin 1a receptor expressed in HEK293-EBNA cells. It is filed as cell-based. (Displacement assays read how much labelled ligand stays bound in the presence of the test substance.)
The nature of series [4]: Dissociation constant of the compound. It is filed as physicochemical.
The subject of series [5] is Rattus norvegicus. The experiment in a line: Inhibition of spontaneous uterine contraction in late-term pregnant rats at 30 mg/kg, po.
The nature of series [6]: Stability of compound in presence of rat liver microsomes. It is filed as ADME. In a few lines: (§1)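 Liver microsomes (human or rat) at final […] in 0.1 M phosphate pH 7.4 with compound at final 40 µM (1% DMSO), preincubated at 37 °C; reaction started with 1 mM NADPH; stopped with cold acetonitrile at 0, 20 and 60 min.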
On the technique in general: Microsomes from liver hold many membrane-bound enzymes, among them those of drug oxidation.

Series [7] concerns the target T2, Oxytocin receptor (Rattus norvegicus) (UniProt P70536).
T2 sequence (whole entry): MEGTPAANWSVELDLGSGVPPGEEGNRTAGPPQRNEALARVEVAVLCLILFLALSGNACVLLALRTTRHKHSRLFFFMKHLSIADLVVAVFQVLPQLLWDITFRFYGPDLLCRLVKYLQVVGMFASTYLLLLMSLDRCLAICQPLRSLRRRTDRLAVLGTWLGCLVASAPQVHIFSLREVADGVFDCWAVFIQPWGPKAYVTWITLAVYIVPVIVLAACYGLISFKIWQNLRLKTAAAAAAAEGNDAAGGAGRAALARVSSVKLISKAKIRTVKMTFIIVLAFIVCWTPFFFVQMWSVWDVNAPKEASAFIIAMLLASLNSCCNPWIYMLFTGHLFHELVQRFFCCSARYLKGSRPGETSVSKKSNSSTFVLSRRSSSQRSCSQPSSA
The experiment in a line: In vivo efficacy against oxytocin-induced uterine contractions in nonpregnant rats administered iv. It counts as functional, organism-based. An outline of the steps: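 Anaesthetized nonpregnant rats; compound given as a solution by iv infusion in NP3S, PEG/saline or saline. Contractions read as AUC of intraluminal uterine pressure over 35 min, relative to the third OT injection, and expressed as % inhibition versus a vehicle group. ED50 is taken from a dose-response curve of peak inhibition values.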

In series [8] the target is T2, Oxytocin receptor (Rattus norvegicus). The experiment in a line: Inhibition of oxytocin-induced uterine contractions in nonpregnant rats administered at 10 mg/kg, iv. The arrangement: dose 10 mg/kg. It is filed as functional, organism-based. In a few lines: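 Anaesthetized nonpregnant rats; compound given as a solution by iv infusion in NP3S, PEG/saline or saline. Uterine intraluminal pressure AUC is read relative to the third OT injection. Inhibition is taken versus vehicle values at 5 min after OT administration.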

Series [9] addresses T3, Oxytocin receptor (Rattus norvegicus, UniProt P70536).
T3 sequence (P70536 whole entry): T2 sequence (whole entry)
Nature of the series: Displacement of [125I]OVTA antagonist from rat oxytocin receptor expressed in HEK293-EBNA cells. It is filed as cell-based.

The nature of series [10]: Inhibitory activity against cytochrome P450. It counts as ADME. An outline of the steps:
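Baculovirus/insect-cell expressed CYP isoforms incubated with compound at several concentrations in 1% DMSO plus isoform-specific fluorogenic substrate; fluorescence after a fixed reaction time used to compute % inhibition and IC50.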

Series [11] has as its system Liver microsomes. The experiment in a line: Stability of compound in presence of human liver microsomes. It counts as ADME, Microsome. An outline of the steps:
as §1

The target of series [12] is T2, Oxytocin receptor (Rattus norvegicus). Nature of the series: Inhibition of oxytocin-induced uterine contractions in nonpregnant rats administered at 30 mg/kg, po. It is filed as functional, organism-based. Also noted: dose 30 mg/kg. In a few lines: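 Anaesthetized nonpregnant rats dosed orally by esophagus cannulation with a solution in NP3S, PEG/saline or saline. Uterine intraluminal pressure AUC is read versus vehicle. The value is the maximum inhibition within a 3 h interval after OT administration.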

In series [13] the target is Cytochrome P450 3A4 (Homo sapiens, UniProt P08684). The experiment in a line: Inhibitory activity against cytochrome P450 3A4 isoform. It counts as ADME. In a few lines:
(§2)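 Baculovirus/insect-cell-expressed CYP isoforms are incubated with a specific fluorogenic substrate and several compound concentrations in 1% DMSO. Fluorescence of the product after a defined reaction time gives % inhibition at each concentration and the IC50.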

Series [14] has as its target T1, Oxytocin receptor. Nature of the series: Inhibitory activity against human Oxytocin induced intracellular Calcium mobilization in human Oxytocin receptor transfected HEK293-EBNA cells. It counts as functional, cell-based. In general terms: A change in cytosolic calcium serves as a functional read-out for many receptors and channels.
Series [15] can be described thus: Solubility in saline. It counts as physicochemical.
In series [16] the target is Cytochrome P450 2C19 (Homo sapiens, UniProt P33261). Nature of the series: Inhibitory activity against cytochrome P450 2C19 isoform. It counts as ADME. In a few lines: as §2
The target of series [17] is Cytochrome P450 2C9 (Homo sapiens, UniProt P11712). The experiment in a line: Inhibitory activity against cytochrome P450 2C9 isoform.
The nature of series [18]: Solubility in aqueous medium. It counts as physicochemical. The following applies: aqueous medium; read-out: Solubility.
Series [19] addresses Vasopressin V2 receptor (Homo sapiens, UniProt P30518). Nature of the series: Displacement of [125I]LVA antagonist from human vasopressin 2 receptor expressed in HEK293-EBNA cells. It is filed as cell-based.
The nature of series [20]: Oral bioavailability in rat. It counts as ADME, organism-based. The following applies: in vivo.

Chain of Vasopressin V1a receptor (P37288 whole entry): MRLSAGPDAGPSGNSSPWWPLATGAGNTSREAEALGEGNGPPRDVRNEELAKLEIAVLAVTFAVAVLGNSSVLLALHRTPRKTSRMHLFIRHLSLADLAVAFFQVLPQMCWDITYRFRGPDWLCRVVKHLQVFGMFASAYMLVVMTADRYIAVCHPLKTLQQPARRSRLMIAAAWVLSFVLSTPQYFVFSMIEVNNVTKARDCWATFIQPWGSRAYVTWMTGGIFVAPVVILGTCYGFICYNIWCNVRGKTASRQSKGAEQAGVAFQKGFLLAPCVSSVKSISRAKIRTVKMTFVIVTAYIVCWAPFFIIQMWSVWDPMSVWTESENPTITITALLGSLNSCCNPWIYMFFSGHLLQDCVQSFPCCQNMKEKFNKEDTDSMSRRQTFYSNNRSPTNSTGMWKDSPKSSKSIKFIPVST
Chain of Cytochrome P450 2C9 (P11712 whole entry, canonical isoform): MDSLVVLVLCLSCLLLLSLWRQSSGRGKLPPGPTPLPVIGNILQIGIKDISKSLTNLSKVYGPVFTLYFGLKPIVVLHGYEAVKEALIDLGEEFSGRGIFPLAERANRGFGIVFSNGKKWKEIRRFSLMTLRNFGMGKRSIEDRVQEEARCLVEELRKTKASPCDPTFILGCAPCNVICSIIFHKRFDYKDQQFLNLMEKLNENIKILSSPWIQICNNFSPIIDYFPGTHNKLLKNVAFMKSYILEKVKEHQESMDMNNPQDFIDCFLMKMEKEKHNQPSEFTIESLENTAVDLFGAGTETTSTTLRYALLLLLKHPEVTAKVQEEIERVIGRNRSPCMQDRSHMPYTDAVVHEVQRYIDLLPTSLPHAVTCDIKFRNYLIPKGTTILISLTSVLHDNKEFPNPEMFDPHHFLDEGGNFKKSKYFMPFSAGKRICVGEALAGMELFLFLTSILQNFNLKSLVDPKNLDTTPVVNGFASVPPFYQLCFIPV
Chain of Cytochrome P450 2C19 (P33261 whole entry, canonical isoform): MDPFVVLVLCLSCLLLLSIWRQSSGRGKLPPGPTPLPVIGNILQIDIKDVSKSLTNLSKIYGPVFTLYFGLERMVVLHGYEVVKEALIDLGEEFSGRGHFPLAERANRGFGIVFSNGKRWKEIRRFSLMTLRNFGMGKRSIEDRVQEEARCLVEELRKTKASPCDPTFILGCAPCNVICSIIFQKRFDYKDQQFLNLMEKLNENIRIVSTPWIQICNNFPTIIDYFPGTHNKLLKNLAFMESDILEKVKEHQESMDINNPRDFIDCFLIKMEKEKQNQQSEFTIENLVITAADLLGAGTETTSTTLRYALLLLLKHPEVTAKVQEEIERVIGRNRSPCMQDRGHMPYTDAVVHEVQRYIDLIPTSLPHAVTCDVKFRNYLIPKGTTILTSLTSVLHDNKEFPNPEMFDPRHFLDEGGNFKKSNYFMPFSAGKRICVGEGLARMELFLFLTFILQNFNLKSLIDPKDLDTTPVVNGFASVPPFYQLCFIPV
Chain of Vasopressin V2 receptor (P30518 whole entry): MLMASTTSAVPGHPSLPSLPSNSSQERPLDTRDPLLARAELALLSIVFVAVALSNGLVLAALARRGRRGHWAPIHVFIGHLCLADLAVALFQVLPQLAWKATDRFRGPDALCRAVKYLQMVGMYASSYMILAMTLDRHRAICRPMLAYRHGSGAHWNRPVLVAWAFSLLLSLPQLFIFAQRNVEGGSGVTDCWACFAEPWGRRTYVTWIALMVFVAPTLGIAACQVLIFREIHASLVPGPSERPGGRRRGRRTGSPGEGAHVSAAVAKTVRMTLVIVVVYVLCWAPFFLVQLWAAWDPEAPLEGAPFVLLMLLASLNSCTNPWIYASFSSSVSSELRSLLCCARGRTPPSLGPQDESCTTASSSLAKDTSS
Chain of Cytochrome P450 3A4 (P08684 whole entry, canonical isoform): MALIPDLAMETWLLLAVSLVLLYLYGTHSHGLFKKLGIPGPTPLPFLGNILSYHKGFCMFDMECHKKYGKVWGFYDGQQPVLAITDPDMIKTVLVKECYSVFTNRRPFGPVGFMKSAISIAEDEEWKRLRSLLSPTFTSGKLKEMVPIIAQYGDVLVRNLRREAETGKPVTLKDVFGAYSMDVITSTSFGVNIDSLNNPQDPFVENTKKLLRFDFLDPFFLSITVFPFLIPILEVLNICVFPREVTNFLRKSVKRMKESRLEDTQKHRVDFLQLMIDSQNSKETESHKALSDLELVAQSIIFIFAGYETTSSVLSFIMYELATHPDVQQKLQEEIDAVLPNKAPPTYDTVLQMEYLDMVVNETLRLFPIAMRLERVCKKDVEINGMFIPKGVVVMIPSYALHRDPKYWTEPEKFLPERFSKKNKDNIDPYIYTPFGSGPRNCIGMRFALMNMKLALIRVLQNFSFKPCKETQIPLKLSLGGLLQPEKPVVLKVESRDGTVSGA

With `CCOc1ccc(S(=O)(=O)N(CC(=O)N/N=C2\C(=O)Nc3ccncc32)c2ccc(Cl)cc2)cc1`, the Ratio Ki in series [1] is 56. The Ki in series [2] was 64 nM; in series [3], 3610 nM. The pKa in series [4] was found to be 4.4.

Turning to `CN(C)CCCNC(=O)CCc1ccc(S(=O)(=O)N(CC(=O)N/N=C2\C(=O)Nc3ccccc32)c2ccc(Cl)cc2)cc1`, the Ratio Ki in series [1] was found to be 65. The same compound gave an inhibition in vivo at 30 mg/kg in series [5] of 29.3%. Besides, the Ki in [2] turned out to be 0.65 nM; in series [3], 42 nM; in series [9], 0.67 nM. Besides, the metabolised in series [6] turned out to be 0%. In series [7], this compound registered an ED50 of 1.4 mg/kg. The inhibition came to 72% in [8] and 35% in series [12]. In series [10], this compound came in with an IC50 of over 1000 nM. Moreover, the MET in series [11] stood at 18%.

Take `O=C(CN(c1ccc(Cl)cc1)S(=O)(=O)c1ccc(NCCN2CCOCC2)cc1)N/N=C1\C(=O)Nc2ccccc21`: in [1], the Ratio Ki amounted to 84. Further, the Ki in series [2] stood at 7 nM; in [3] it was 582 nM; in [9] it was 25 nM. Besides, in series [6], the metabolised is 40%. In series [13], this compound yielded an IC50 of 310 nM. The MET in [11] is 73%.

Regarding `O=C(CN(c1ccc(Cl)cc1)S(=O)(=O)c1ccc(CCCO)cc1)N/N=C1\C(=O)Nc2ccccc21`, the Ratio Ki in series [1] was found to be 150. The IC50 in [14] was 32 nM; in series [16], 50 nM; in series [17], 345 nM. Further, the figures for the Ki in series [2] and in series [3] were 4.1 nM and 615 nM, respectively. The solubility in series [15] and in [18] was under 1 µg/mL in each case. Besides, in [6], the metabolised came out at 31%. Also, the MET in series [11] was found to be 34%.

In the case of `CCOc1ccc(S(=O)(=O)N(CC(=O)NN=C2C(=O)Nc3ccccc32)c2ccc(C)cc2)cc1`, in [14], the IC50 is 30 nM. The Ki in series [2] stood at 14 nM; in [3], 1410 nM; in series [19] it was 2500 nM; in series [9], 25 nM. The solubility in series [15] and in series [18] was under 1 µg/mL throughout. The compound also registered a bioavailability in series [20] of 6%.

Regarding `COCCOCCOc1ccc(S(=O)(=O)N(CC(=O)N/N=C2\C(=O)Nc3ccccc32)c2ccc(Cl)cc2)cc1`, in [1], the Ratio Ki worked out at 176. Further, the IC50 in [14] worked out at 7 nM; in series [17] it was 330 nM. Also, the figures for the Ki in series [2], in series [3] and in [9] were 3 nM, 511 nM and 12 nM, respectively. Moreover, the solubility in [15] and in [18] was under 1 µg/mL throughout. Also, the metabolised in series [6] was 89%. The same compound returned an inhibition in [8] of 23.3%. For the same compound, the MET in [11] is recorded as 79%.

The values are drawn from ChEMBL document CHEMBL1141231, “Discovery and development of a new class of potent, selective, orally active oxytocin receptor antagonists” (J Med Chem, 2005).
